In general, MIC refers to the least concentration at which growth counts as inhibited. A low value points to a more susceptible organism.

Molecules are shown by their SMILES. Converted amounts (≈) assume the structure as drawn.

Among the data in ChEMBL document CHEMBL1629560, “Gain-of-function mutations in the transcription factor MRR1 are responsible for overexpression of the MDR1 efflux pump in fluconazole-resistant Candida dubliniensis strains” (2008) are MIC values, retold here.

The subject of test [1] is Candida albicans. Kind of test: Antimicrobial activity against Candida albicans harboring MRR1 gene by microdilution method. The test is classed as functional. Summed up: (§1)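 MRR1 alleles were expressed from the ADH1 promoter as single-copy integrations in C. albicans SC5314 mrr1Δ mutants, selected with nourseothricin. Broth microdilution was run in HR medium with NaHCO3 and 0.2 M phosphate buffer (pH 7.2), using serial twofold dilutions. Starting assay concentrations were fluconazole 200 μg/ml, cerulenin 50 μg/ml and brefeldin A 200 μg/ml.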
(In general: Broth dilution looks for growth in wells or tubes with falling amounts of substance.)

The test system of test [2] is Candida dubliniensis. Kind of test: Antimicrobial activity against Candida dubliniensis harboring MRR1 CM2 mutant gene by microdilution method. The test is classed as functional. Summed up:
as §1

The test system of test [3] is Candida albicans. Kind of test: Antimicrobial activity against Candida albicans harboring MRR1 CD57A mutant gene by microdilution method.
In test [4] the test system is Candida dubliniensis. In words: Antimicrobial activity against Candida dubliniensis harboring MRR1 CM1 mutant gene by microdilution method. The test is classed as functional. The method in brief: as §1
Test [5] deals with Candida albicans. In words: Antimicrobial activity against wild-type Candida albicans SC5314 by microdilution method. The class given is functional. Summed up:
(§2)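 Broth microdilution was run in HR medium with NaHCO3 and 0.2 M phosphate buffer (pH 7.2), using serial twofold dilutions. Starting assay concentrations were fluconazole 200 μg/ml, cerulenin 50 μg/ml and brefeldin A 200 μg/ml. Fluconazole stock was prepared in water; cerulenin and brefeldin A stocks were in DMSO. Strains were kept at −80°C and subcultured on YPD at 30°C.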

The subject of test [6] is Candida dubliniensis. Kind of test: Antimicrobial activity against Candida dubliniensis harboring MRR1 CD57 mutant gene by microdilution method. The class given is functional. The method in brief:
as §1

Test [7] deals with Candida albicans. In words: Antimicrobial activity against mrr1-deficient Candida albicans by microdilution method. The class given is functional. The method in brief:
as §2

The subject of test [8] is Candida albicans. In words: Antimicrobial activity against Candida albicans harboring MRR1 CD51-2A mutant gene by microdilution method.
Test [9] relates to Candida albicans. In words: Antimicrobial activity against Candida albicans harboring P683S mutation in MRR1F5 gene by microdilution method.
Test [10] relates to Candida dubliniensis. Kind of test: Antimicrobial activity against Candida dubliniensis harboring MRR1 CD57B mutant gene by microdilution method. The test is classed as functional. Summed up:
as §1

Test [11] relates to Candida albicans. In words: Antimicrobial activity against Candida albicans harboring MRR1 CD51-2B mutant gene by microdilution method.

On to `C[C@H]1CCC/C=C/[C@@H]2C[C@H](O)C[C@H]2[C@H](O)/C=C/C(=O)O1` [BREFELDIN A], for which the MIC turned out to be 1.56 µg/mL (≈ 5.56 µM) in [1]; 12.5 µg/mL (≈ 44.6 µM) in [2]; 12.5 µg/mL (≈ 44.6 µM) in [3]; 1.56 µg/mL (≈ 5.56 µM) in test [4]; 1.56 µg/mL (≈ 5.56 µM) in [5]; 1.56 µg/mL (≈ 5.56 µM) in test [6]. Also, the minimum inhibitory concentration (MIC) in [7] amounted to 1.56 µg/mL (≈ 5.56 µM); in test [8], 12.5 µg/mL (≈ 44.6 µM); in [9], 25 µg/mL (≈ 89.2 µM); in test [10] it was 12.5 µg/mL (≈ 44.6 µM); in test [11] it was 3.13 µg/mL (≈ 11.2 µM).
With `C/C=C/C/C=C/CCC(=O)[C@H]1O[C@H]1C(N)=O` [CERULENIN], the MIC in test [1] was determined as 0.2 µg/mL (≈ 0.896 µM); in test [2] it was 3.13 µg/mL (≈ 14 µM); in [3], 3.13 µg/mL (≈ 14 µM); in [4] it was 0.2 µg/mL (≈ 0.896 µM); in [5], 0.2 µg/mL (≈ 0.896 µM); in test [6] it was 0.2 µg/mL (≈ 0.896 µM). Also, the minimum inhibitory concentration (MIC) in test [7] is 0.2 µg/mL (≈ 0.896 µM); in test [8], 3.13 µg/mL (≈ 14 µM); in test [9] it was 6.25 µg/mL (≈ 28 µM); in [10], 3.13 µg/mL (≈ 14 µM); in test [11], 0.78 µg/mL (≈ 3.49 µM).
Consider `OC(Cn1cncn1)(Cn1cncn1)c1ccc(F)cc1F` [FLUCONAZOLE], for which the MIC in [1] was 0.1 µg/mL (≈ 0.327 µM); in [2], 0.78 µg/mL (≈ 2.55 µM); in test [3] it was 0.78 µg/mL (≈ 2.55 µM); in test [4], 0.1 µg/mL (≈ 0.327 µM); in test [5], 0.1 µg/mL (≈ 0.327 µM); in test [6], 0.1 µg/mL (≈ 0.327 µM). Further, the minimal inhibitory concentration (MIC) was 0.1 µg/mL (≈ 0.327 µM) in [7]; 0.78 µg/mL (≈ 2.55 µM) in test [8]; 3.13 µg/mL (≈ 10.2 µM) in [9]; 0.78 µg/mL (≈ 2.55 µM) in [10]; 0.39 µg/mL (≈ 1.27 µM) in [11].
